Peptide text beside a SMILES is read from it. * marks the point of attachment. Cbz = O=C(OCc1ccccc1)*

A word on the IC50: it is the concentration needed to halve the response being measured. Read a high IC50 as lower potency. As usually defined, the Ki is a dissociation constant, usually derived from enzyme kinetics or from competition with a known ligand.

The first assay is filed under the species Homo sapiens. Description: Inhibitory concentration against IL1-beta production in human monocytes. It is filed as functional.
The compound `O=C[C@H](CC(=O)O)NC(=O)[C@@H]1CCCN2C(=O)CC[C@H](NC(=O)c3ccccc3)C(=O)N12` yielded a half-maximal inhibitory concentration (IC50) of 1000 nM. This counts as single-digit micromolar.

A further assay addresses T1, Caspase-1 (Homo sapiens, UniProt P29466).
T1 sequence (P29466 whole entry): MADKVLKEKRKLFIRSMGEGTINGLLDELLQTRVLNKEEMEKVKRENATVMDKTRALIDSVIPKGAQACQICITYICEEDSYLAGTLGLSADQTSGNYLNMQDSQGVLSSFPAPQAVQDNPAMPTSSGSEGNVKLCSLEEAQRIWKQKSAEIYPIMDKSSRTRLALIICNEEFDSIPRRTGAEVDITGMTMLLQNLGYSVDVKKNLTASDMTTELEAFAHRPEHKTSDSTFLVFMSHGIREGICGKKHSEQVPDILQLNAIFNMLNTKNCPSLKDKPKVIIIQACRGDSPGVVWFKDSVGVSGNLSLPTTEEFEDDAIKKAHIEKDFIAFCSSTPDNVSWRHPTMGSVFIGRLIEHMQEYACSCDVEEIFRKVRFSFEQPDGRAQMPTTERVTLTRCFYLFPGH
Description: Reversible Inhibition constants against IL-1 beta converting enzyme (ICE). The method in brief: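 Fluorescence progress curves are recorded at 37 °C over 30 min. Ki for reversible inhibitors is derived by a method from a cited reference. Determinations are in triplicate, standard error <10%.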
Regarding `O=C[C@H](CC(=O)O)NC(=O)[C@@H]1CCCN2C(=O)CC[C@H](NC(=O)OCc3ccccc3)C(=O)N12`, the Ki amounted to 25 nM.

For the compound `O=C[C@H](CC(=O)O)NC(=O)[C@@H]1CCCN2C(=O)CC[C@H](NC(=O)c3ccc(OCC(=O)O)cc3)C(=O)N12`, the affinity corresponds to a Ki of 1 nM.

The compound `O=C[C@H](CC(=O)O)NC(=O)[C@@H]1CCCN2C(=O)CC[C@H](NC(=O)c3ccccc3)C(=O)N12` had a Ki of 5 nM. Against the preceding compound, the Ki is about 5-fold higher.

`CC(C)[C@H](NC(=O)OCc1ccccc1)C(=O)N[C@@H](C)C(=O)N[C@@H](CC(=O)O)C(=O)O` (Cbz-Val-Ala-Asp-OH) had an inhibition constant Ki of 15 nM. This Ki is about 3-fold higher than that of the compound before.

A further assay deals with T2, Caspase-1 (Homo sapiens) (UniProt P29466).
T2 sequence (whole entry): T1 sequence (P29466 whole entry)
Kind of assay: Second order rate constants were tested for inhibition of IL-1 beta converting enzyme (ICE). The method in brief:
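Fluorogenic progress-curve assay: ICE in 10 mM HEPES pH 7.5, 25% glycerol, 1 mM DTT, with 10 µM Suc-Tyr-Val-Ala-Asp-AMC; read at 37 °C over 30 min. Inactivation rates are taken from nonlinear progress curves by the Tian–Tsou method, giving second-order rate constants. Determinations are in triplicate, standard error <10%.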
In turn, `O=C(O)C[C@H](NC(=O)CN1C(=O)[C@@H](NC(=O)OCc2ccccc2)COc2ccccc21)C(=O)COC(=O)c1c(Cl)cccc1Cl` registered a K obs / 1 of 44000 M⁻¹ s⁻¹.

As to `O=C(O)C[C@H](NC(=O)[C@@H]1CCCN2C(=O)CC[C@H](NC(=O)c3ccc(CN4CCOCC4)cc3)C(=O)N12)C(=O)COC(=O)c1c(Cl)cccc1Cl`, the K obs / 1 stood at 425000 M⁻¹ s⁻¹.

As to `O=C(O)C[C@H](NC(=O)[C@@H]1CCCN2C(=O)CC[C@H](NC(=O)OCc3ccccc3)C(=O)N12)C(=O)COc1cc(C(F)(F)F)nn1-c1ccccc1`, the K obs / 1 is 413000 M⁻¹ s⁻¹.

With `O=C(O)C[C@H](NC(=O)Cn1c(-c2ccc(F)cc2)ncc(NC(=O)OCc2ccccc2)c1=O)C(=O)COC(=O)c1c(Cl)cccc1Cl`, the K obs / 1 was 268000 M⁻¹ s⁻¹.

`CC(C)[C@H](NC(=O)OCc1ccccc1)C(=O)N[C@@H](C)C(=O)N[C@@H](CC(=O)O)C(=O)COC(=O)c1c(Cl)cccc1Cl`: the K obs / 1 stood at 432000 M⁻¹ s⁻¹.

For the compound `CSc1ccc(C(=O)N[C@H](C(=O)N[C@@H](C)C(=O)N[C@@H](CC(=O)O)C(=O)COc2cc(C(F)(F)F)nn2-c2ccccc2)C(C)C)cc1`, the K obs / 1 was determined as 800000 M⁻¹ s⁻¹.

With `CSc1ccc(C(=O)Nc2cnc(-c3ccc(F)cc3)n(CC(=O)N[C@@H](CC(=O)O)C(=O)COc3cc(C(F)(F)F)nn3-c3ccc(Cl)cc3)c2=O)cc1`, the K obs / 1 is 110000 M⁻¹ s⁻¹.

Take `O=C(O)CCCc1ccc(C(=O)N[C@H]2CCC(=O)N3CCC[C@@H](C(=O)N[C@@H](CC(=O)O)C(=O)COc4cc(C(F)(F)F)nn4-c4ccc(Cl)cc4)N3C2=O)cc1`: the K obs / 1 came to 800000 M⁻¹ s⁻¹.

Turning to `O=C(O)C[C@H](NC(=O)[C@@H]1CCCN2C(=O)CC[C@H](NC(=O)OCc3ccccc3)C(=O)N12)C(=O)COC(=O)c1c(Cl)cccc1Cl`, the K obs / 1 amounted to 572000 M⁻¹ s⁻¹.

For `CC(C)[C@H](NC(=O)OCc1ccccc1)C(=O)N[C@@H](C)C(=O)N[C@@H](CC(=O)O)C(=O)COc1cc(C(F)(F)F)nn1-c1ccc(Cl)cc1`, the K obs / 1 was 340000 M⁻¹ s⁻¹.

The compound `O=C(O)CSc1ccc(C(=O)N[C@H]2CCC(=O)N3CCC[C@@H](C(=O)N[C@@H](CC(=O)O)C(=O)COc4cc(C(F)(F)F)nn4-c4ccc(Cl)cc4)N3C2=O)cc1` displayed a K obs / 1 of 1.22e+06 M⁻¹ s⁻¹.

Consider `CC(C)[C@H](NC(=O)c1ccc(CN2CCOCC2)cc1)C(=O)N[C@@H](C)C(=O)N[C@@H](CC(=O)O)C(=O)COc1cc(C(F)(F)F)nn1-c1ccccc1`, for which the K obs / 1 came to 186000 M⁻¹ s⁻¹.

On to `O=C(O)C[C@H](NC(=O)[C@@H]1CS[C@H]2CC[C@H](NC(=O)OCc3ccccc3)C(=O)N21)C(=O)COc1cc(C(F)(F)F)nn1-c1ccccc1`, for which the K obs / 1 amounted to 42000 M⁻¹ s⁻¹.

As for `O=C(O)C[C@H](NC(=O)[C@@H]1CCCN2C(=O)CC[C@H](NC(=O)OCc3ccccc3)C(=O)N12)C(=O)COc1cc(C(F)(F)F)nn1-c1ccc(Cl)cc1`, the K obs / 1 was determined as 437000 M⁻¹ s⁻¹.

Take `Cc1nccn1Cc1ccc(C(=O)N[C@H]2CCC(=O)N3CCC[C@@H](C(=O)N[C@@H](CC(=O)O)C(=O)COC(=O)c4c(Cl)cccc4Cl)N3C2=O)cc1`: the K obs / 1 is 340000 M⁻¹ s⁻¹.

Regarding `O=C(O)C[C@H](NC(=O)Cn1c(-c2ccc(F)cc2)ncc(NC(=O)OCc2ccccc2)c1=O)C(=O)COc1cc(C(F)(F)F)nn1-c1ccc(Cl)cc1`, the K obs / 1 was 310000 M⁻¹ s⁻¹.

For the compound `CN1CCN(Cc2ccc(C(=O)N[C@H]3CCC(=O)N4CCC[C@@H](C(=O)N[C@@H](CC(=O)O)C(=O)COC(=O)c5c(Cl)cccc5Cl)N4C3=O)cc2)CC1`, the K obs / 1 was 210000 M⁻¹ s⁻¹.

As for `CN(C)Cc1ccc(C(=O)N[C@H]2CCC(=O)N3CCC[C@@H](C(=O)N[C@@H](CC(=O)O)C(=O)COc4cc(C(F)(F)F)nn4-c4ccc(Cl)cc4)N3C2=O)cc1`, the K obs / 1 turned out to be 162000 M⁻¹ s⁻¹.

In turn, `O=C(O)C[C@H](NC(=O)CN1C(=O)[C@@H](NC(=O)OCc2ccccc2)COc2ccccc21)C(=O)COc1cc(C(F)(F)F)nn1-c1ccc(Cl)cc1` yielded a K obs / 1 of 114000 M⁻¹ s⁻¹.

`C[C@@H](C(=O)N[C@@H](CC(=O)O)C(=O)COc1cc(C(F)(F)F)nn1-c1ccccc1)N1CC[C@H](NC(=O)OCc2ccccc2)C1=O`: the K obs / 1 worked out at 31800 M⁻¹ s⁻¹.

As to `CC(C)[C@H](NC(=O)c1ccc(CN2CCN(C)CC2)cc1)C(=O)N[C@@H](C)C(=O)N[C@@H](CC(=O)O)C(=O)COc1cc(C(F)(F)F)nn1-c1ccc(Cl)cc1`, the K obs / 1 was 200000 M⁻¹ s⁻¹.
